# Results: ChEMBL document CHEMBL4513216, “Probing the Open Global Health Chemical Diversity Library for Multistage-Active Starting Points for Next-Generation Antimalarials” (ACS Infect Dis, 2020)
# Experiment: Toxicity liver stage against HepG2, at 10uM
# Assay type: cell-based
# Parameters: test concentration 10 uM, cell line HepG2-A16-CD81EGFP
# Settings: human, HepG2-A16-CD81EGFP cells; read-out: INHIBITION
# Summary of the method: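 Uninfected HepG2-A16-CD81EGFP cells, 3 × 10^3 per well, 1536-well, plated on prespotted compound at 10 μM final, parasite-free screening media added to match infected plates; puromycin 10 μM positive, DMSO 0.5% negative; run in parallel with 48 h PbLuc assay at 37 °C, 5% CO2; viability by CellTiter-Glo luminescence, normalized to controls.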
row,SMILES,cytotoxicity at 10 µM [%]
1,CC(=O)Nc1ccc2c(c1)nc1n2[C@@H](CNCc2ccccc2)COC1,-10.2
2,COc1ccccc1-c1nnc([C@H]2CCN(C(=O)C3CC3)C2)o1,0.734
3,Cc1ccc(-c2noc([C@@H]3Cc4nc[nH]c4CN3)n2)cc1,0.676
4,CCCNC(=O)Nc1ccc2c(c1)N(S(=O)(=O)CC)CC2,1.97
5,Cc1nnc(SCC(=O)Nc2csc3nc(=O)c(C)nn23)s1,10.8
6,O=S1(=O)CCC(S(=O)(=O)c2cccc(S(=O)(=O)N3CCCC3)c2)C1 (stereo not drawn),3.45
7,CS(=O)(=O)N1CCC(C(=O)N2CCC(Cn3cccn3)CC2)CC1,-10.2
8,O=C(Nc1ccc(CC(=O)N2CCCC2)cc1)NC1CC1,-2.16
9,COc1cc(NC(=O)NCc2cc(C)oc2C)cc(OC)c1,5.24
10,O=C(NCC1(O)CCc2ccccc2C1)c1cccs1 (stereo not drawn),13.8
11,O=C(Nc1ccc2c(c1)OCO2)Nc1cnn(C2CCOCC2)c1,-8.54
12,COCc1cnc2n1CCN(S(=O)(=O)N(C)C)C2C (stereo not drawn),16.8
13,CC(C)n1ccc(-c2cc(C(=O)NC3CC3)c3ccccn23)n1,-5.4
14,CN(C)CCOCc1nnc2n1CCN(c1cnccn1)CC2,5.62
15,CC(C)CN1C(=O)CO[C@@H]2CN(C(=O)[C@H]3CCCO3)C[C@H]21,-5.12
16,CN(C)c1ncnc2c1CCN(c1ccccc1)CC2,13.4
17,CN1CCCN(C(=O)c2nc3c(s2)CCCN3CC2CC2)CC1,10
18,Cn1cnc(S(=O)(=O)N2CCO[C@H]3[C@@H](OCC4CC4)CC[C@@H]32)c1,7.74
19,O=C(c1c2c(N3CCCC3)ncnc2n2ccccc12)N1CCOCC1,9.49
20,CCCN1CCC2(Cc3ccccc3NC2=O)C1 (stereo not drawn),14.5
21,CSc1ccc(-n2nnc(C(=O)O)c2-c2ccccn2)cc1,-3.01
22,O=C1CC(c2ccc(Cl)c(Cl)c2)c2c(n3ccsc3nc2=O)N1 (stereo not drawn),-0.839
23,Cc1nn(-c2ccccc2)c2c1c(C(F)F)cc(=O)n2CC(=O)O,7.73

row,SMILES,cytotoxicity at 10 µM [%]
1,COc1cc(CCC(=O)N2CCC(c3cnccn3)CC2)on1,3.1
2,Oc1ccc(C2Nc3ccccc3C3=NCCCN32)cc1 (stereo not drawn),-39.1
3,O=C(N[C@@H]1CCC[C@@H](N2CCOCC2)[C@@H]1O)c1ncccn1,-25.9
4,CCN(Cc1ccncc1)CC1(O)CCN(C(=O)c2cnn(C)c2)C1 (stereo not drawn),-26.9
5,Cn1ccc(C(=O)N2CCCC(c3cc(O)n(C)n3)C2)n1 (stereo not drawn),-13.7
6,CCC(=O)N1CCC(Cc2ccccc2-c2ccccc2)(C(N)=O)C1 (stereo not drawn),-0.105
7,CC(=O)N1CCC(Cc2cnc(-c3c(C)n[nH]c3C)cn2)C1 (stereo not drawn),-1.88
8,CC(C)CN(C(=O)COc1ccc(C(N)=O)cc1)C1CCN(C)CC1,-3.24
9,CN(C)c1ncc(NC(=O)c2cccc(Nc3cnn(C)c3)c2)cn1,-2.93
10,O=C(NCc1cccnc1)Nc1ccn(CC(F)F)n1,1.68
11,COCC(C)NC(=O)c1sccc1-n1cnnn1 (stereo not drawn),-0.132
12,CCN(CC)C(=O)NC(C)c1ccc(Oc2cccnc2)c(F)c1 (stereo not drawn),17.4
13,Cc1cc(C)n(C2CN(CCC(=O)NCCc3ccccc3)C2)n1,11.8
14,CC(C)c1nc(C(=O)N(C)c2ccc(Br)cn2)cs1,7.84
15,COc1cccc(-c2nc(CNCCc3cccnc3)cs2)c1,-1.77
16,Cc1cscc1-c1nc(C2CCOC2)no1 (stereo not drawn),8.4
17,CNS(=O)(=O)c1cccc(C(C)NCc2ccsc2)c1 (stereo not drawn),2.45
18,COc1cccnc1NC(=O)COc1c(C)cccc1C,0.819
19,COc1cccc(NC(=O)NC(C)(C)c2noc(C)n2)c1,7.35
20,CCC1CN(Cc2nnc(C3CC3)o2)CCN1CCOC (stereo not drawn),3.13
21,Cc1nc(CN2CCc3cnc(C(C)C)nc3C2)oc1C,0.479
22,CN(Cc1cccc(Cl)c1)C(=O)Cn1nc(-c2ccc(F)cc2)oc1=O,-19.9
23,N#Cc1nccnc1NC1CCN(c2ccccc2OC(F)F)C1 (stereo not drawn),12.8

row,SMILES,cytotoxicity at 10 µM [%]
1,Cn1cc(CCCNS(=O)(=O)N2CCCC2c2ccco2)cn1 (stereo not drawn),9.38
2,Cc1nn(CC(=O)Nc2ccc(F)cc2)c(N)c1C#N,13.3
3,Cc1cc(S(C)(=O)=O)c(C)c(S(=O)(=O)N2CCCCCC2)c1,14.1
4,CC(C)OCCS(=O)(=O)c1nccn1-c1cccc(F)c1,-3.3
5,CCN(CC)c1ccc(NC(=O)NCC2(C(N)=O)CCOCC2)cn1,7.15
6,NS(=O)(=O)CCN(CCc1cccc(F)c1)C1CCCC1,-6.08
7,COc1ccc(CCn2cnnc2[S+](C)[O-])cc1 (stereo not drawn),3.4
8,CC(=O)N(C)c1nc(Cn2nnnc2C2CCCC2)cs1,2.11
9,COCCN(CCOC)C(=O)c1cc(F)cc2[nH]cnc12,-8
10,CC(C)N(CCCNC(=O)C1CCCN(C(N)=O)C1)S(C)(=O)=O (stereo not drawn),-8.51
11,O=C(Cn1ncc2ccccc21)Nc1ccnn1CC1CCOC1 (stereo not drawn),3.03
12,Cn1ncc2cnn(CC(O)COc3cccc4[nH]ccc34)c2c1=O (stereo not drawn),13.2
13,N#Cc1ccccc1CN(CCO)Cc1ccsc1,18.4
14,O=C(c1ncoc1-c1ccco1)N1CCCN(c2nccs2)CC1,2.99
15,CCNC(=O)COc1ccccc1N1CCCC(C)C1 (stereo not drawn),8.06
16,CCOCc1ccccc1NC(=O)NC1CCN(c2ccccc2)C1 (stereo not drawn),-6.31
17,CCN(C(=O)CCn1cccn1)C1CC1,-6.16
18,Cc1ccc(NC(C)C(=O)NCc2cccs2)cc1C (stereo not drawn),-16.4
19,CC(C)(C)NC(=O)C1CSCN1S(=O)(=O)c1cccc(F)c1 (stereo not drawn),-16.7
20,CC(C)S(=O)(=O)NCC1CCCN(C(=O)c2ccc3c(c2)OCCO3)C1 (stereo not drawn),-35.2
21,CCc1c(C)nn(CC(=O)NC(C(=O)O)c2c(C)n[nH]c2C)c1C (stereo not drawn),5.79
22,CCC(Nc1cccc(OC)c1)C(=O)NCc1ccc2c(c1)OCO2 (stereo not drawn),-1.11
23,COc1cccc(CC2CN(C3CCCCC3)CCO2)c1 (stereo not drawn),-11.9

row,SMILES,cytotoxicity at 10 µM [%]
1,CC(=O)c1ccc(N2CCN(C(=O)c3cc(C(C)C)nn3C)CC2)cc1,11
2,CNc1nc(C(=O)N2CCC3(CCCN(CCOC)C3=O)C2)cs1 (stereo not drawn),7.55
3,CCn1cc(-c2n[nH]c(=O)n2-c2ccc3c(c2)OCO3)c(C)n1,2.25
4,O=c1[nH]cnc2c1CCN(S(=O)(=O)c1ccc(Cl)cc1)C2,-1.68
5,CNc1cc(-c2ccccc2CN)c2cc[nH]c2n1,-1.43
6,CCn1ccnc1CN1CCCN(CC2CC2)C(C(C)C)C1 (stereo not drawn),2.63
7,OC1(CNCCN2CCc3ccccc32)CNCCOC1 (stereo not drawn),10.7
8,Cc1cc(C)c(-n2cccn2)c(CN2CCOCC(CN(C)C)C2)c1 (stereo not drawn),-8.83
9,O=C1O[C@@H]2CN(Cc3cc4ccccc4s3)C[C@@H]2N1Cc1ccccn1,10.2
10,COc1ccc(CCNCc2ccco2)cc1OC,-0.0184
11,CN(Cc1noc2c1CCCC2)C(=O)Nc1ccc2oc(=O)n(C)c2c1,-2.36
12,Cc1ccc(-c2ccnc(N3CCC4(CCO4)CC3)n2)c(C)n1,2.05
13,COc1ccc(CN2CCC3(CCCN(C)C3=O)C2)c(Cl)c1OC (stereo not drawn),-1.24
14,CN1CCn2nc(-c3nc4ccccc4n3C)cc2C1,-6.99
15,COCc1nc(CN2CC(C)(c3ccccc3)CCC2=O)no1 (stereo not drawn),4.85
16,CCN1CCN(C(=O)COc2ccc(CN(C)S(C)(=O)=O)cc2)CC1,3.3
17,CCCc1cc(NCCC2CCCOC2)n2nccc2n1 (stereo not drawn),3.63
18,CCc1c(C)nc(C)nc1N1CCC(NCCSc2nnnn2C)CC1,-15.9
19,CN(CCc1ccccn1)c1cc(N2CCCCC2)ncn1,3.61
20,O=S(=O)(Cc1ccccc1F)NCCCN1CCCCC1,17.3
21,CCOc1ccccc1OC1CCN(Cc2ccn(C)c(=O)c2)CC1,3.91
22,Cc1cc(C)n(CC2CN(CC(=O)Nc3c(C)n[nH]c3C)CCO2)n1 (stereo not drawn),-9.86
23,CN(Cc1nc(N)c2ccccc2n1)C1CCCN(c2cccnn2)C1 (stereo not drawn),-12.2

row,SMILES,cytotoxicity at 10 µM [%]
1,CCc1nc2n(n1)CC(NCc1ncc(-c3ccccc3)o1)CC2 (stereo not drawn),-3.91
2,O=C(c1cc(C2CC2)[nH]n1)N1CCN(Cc2ccsc2)CC1,-9.04
3,Cc1ccc(S(=O)(=O)N2CCOc3ccccc32)cc1C(N)=O,7.91
4,Cc1nccn1C1CCCN(C(=O)COCC(F)(F)F)C1 (stereo not drawn),-12.1
5,O=C(c1ccc(-n2ccnc2)nc1)N1CCCC(n2cccn2)C1 (stereo not drawn),-5.13
6,Cc1nc(C2CCCN(C(=O)c3ccco3)C2)no1 (stereo not drawn),0.529
7,c1ccc(-n2ccc(CN3CCCC3Cn3cccn3)n2)cc1 (stereo not drawn),-2.48
8,Cc1cc(C)n(CC2CN(Cc3nc(-c4ccco4)no3)CCO2)n1 (stereo not drawn),-6.58
9,CCN(Cc1cccc2c1OCO2)C(=O)NC1CC1,-9.48
10,Cc1ncc(CNCC2CCCN2c2cccnn2)s1 (stereo not drawn),1.97
11,O=C(Cc1ccc2c(c1)OCCO2)N1CCCC(n2cccn2)C1 (stereo not drawn),7
12,CO[C@H]1CN(C(=O)c2ccccn2)[C@@H]2CCCO[C@H]12,3.52
13,Cn1cc(CN2CCCC23CCN(C(=O)c2ccncc2)CC3)cn1,-3.51
14,Cn1ccnc1C(=O)N1CCC2(CCCN2CC2CC2)CC1,8.31
15,CCOc1ncnc2c1CCN(Cc1cccs1)CC2,10.2
16,O=C(N1CCOCC1)[C@@]12CCO[C@@H]1CCN(Cc1ccccc1F)C2,2.99
17,COc1cc(Br)c(CNC2CCCNC2=O)cc1OC (stereo not drawn),1.93
18,Cn1cc(CN2CCC3(CC2)CC(c2ccncc2)C(=O)N3)cn1 (stereo not drawn),1.75
19,CCc1cnc(N2CCc3ncnc(N4CCN(C)CC4)c3CC2)nc1,-1.13
20,CC(C)N(C)Cc1nnc2n1CCCN(S(=O)(=O)C1CC1)C2,-0.48
21,O=C1CCCC2=C1C(c1ccco1)C1C(=O)NN=C1N2 (stereo not drawn),2.1
